Source: PubChem
Only some compounds are listed: those with a hit (about 3.1% of all), similar ones and a draw of the others.
CFTR F508del cor = correctors of CFTR F508del function in bronchial epithelial cells | CFBE cells, YFP halide quenching; stimulated with forskolin plus potentiator P3; % fluorescence drop versus neutral controls | activity (quench increase), % at 7.58 µM | hit rate 0.36% among 350,000 | AID 720511;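 active = mean added fluorescence quench of at least 8% versus neutral control, with both replicates also reaching 8%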;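 note: cells transiently co-express mutant CFTR-F508del with the halide-sensitive YFP; corrector assay measuring rescue of mutant channel to the surface after 24 h compound exposure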
rRNA inh HTS = inhibits bacterial ribosomal RNA function over humanized ribosomes; hit rate 1.6% among 350,000; GFP signal change (wild-type ribosome), % (test concentration not listed); AID 720706; E. coli WT GFP vs humanized-ribosome RFP mutants, fluorescence, 24 h; active compounds read low; DMSO median 0, no signal -100;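 active = significant combined selectivity score with lowered wild-type GFP, culture density cut under 30%, mutant RFP and density less affected; inactive = any of these conditions unmet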
S100A4 inh HTS = inhibitors of human S100A4 binding to myosin IIA peptide; AID 652163; inhibition, % at 10.7 µM; P26447; S100A4/TAMRA-MyoIIA peptide fluorescence polarization; hit rate 0.14% among 360,000;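 active = mean inhibition of at least 70% across replicates, with every replicate also reaching that level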
Target sequence (P26447 whole entry, looked up): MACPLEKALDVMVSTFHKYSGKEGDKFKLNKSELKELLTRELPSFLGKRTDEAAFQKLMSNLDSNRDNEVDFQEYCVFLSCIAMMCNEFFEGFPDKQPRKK
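Test system: S100A4 monomer protein; Medium: HEPES pH 7.2 with CaCl2, KCl, NaCl, DTT, Triton; Probe or stimulus: TAMRA-labelled myosin IIA heavy-chain peptide probe, 5 nM; Doses: one dose per compound; Times: polarization read 5 min after assay mix addition, stable 5–60 min; Benchmarks: neutral control DMSO, positive control TFP.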
SIRT5 block = inhibitors of human sirtuin-5 desuccinylase. Q9NXA8. Purified SirT5, succinyl-peptide AMC, trypsin-coupled fluorescence. inhibition, % at 15 µM. hit rate 1.1% among 330,000. AID 652115; in the data active = inhibition above about 15%
Target sequence (Q9NXA8 whole entry, looked up): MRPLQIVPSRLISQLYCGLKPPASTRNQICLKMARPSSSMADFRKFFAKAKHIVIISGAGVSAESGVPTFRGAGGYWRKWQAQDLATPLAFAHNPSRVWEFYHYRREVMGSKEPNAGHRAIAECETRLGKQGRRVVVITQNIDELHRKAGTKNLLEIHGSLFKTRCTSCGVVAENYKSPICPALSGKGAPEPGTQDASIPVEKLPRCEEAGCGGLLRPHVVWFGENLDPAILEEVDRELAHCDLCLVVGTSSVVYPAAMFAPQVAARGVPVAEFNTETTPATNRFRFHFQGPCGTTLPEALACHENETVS
ERAP1 HTS inh = blocks human ERAP1 aminopeptidase activity | Q9NZ08 | recombinant ERAP1, Leu-AMC fluorescence, 60 min | inhibition, % at 10.7 µM | hit rate 0.15% among 340,000 | AID 652197;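 active = mean replicate inhibition of at least 30%, or all replicates individually reaching that 30% level; inactive = mean below 30% and not every replicate reaching it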;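 note: 0% = neutral control wells and 100% = L-leucinethiol positive control wells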
Numbers without * were called inactive; nt = no result shown.

SMILES	CFTR F508del cor	rRNA inh HTS	S100A4 inh HTS	SIRT5 block	ERAP1 HTS inh
Cc1ccc2c(c1)S/C(=C/c1ccc[n+](C)c1)N2CCO	0	64	2	-2	52*
O=C(COc1cccc(C(F)(F)F)c1)Nc1cccnc1	-1	1	-2	-4	-1
O=C(C[C@@H]1CC[C@H]2[C@@H](COC[C@H](O)CN2S(=O)(=O)c2ccccc2)O1)NCc1ccc(-c2ccccc2)cc1	-1	-5	-22	-2	1
Cc1ccc(OCCNC(=O)c2cccc(S(=O)(=O)NCc3ccccc3)c2)cc1	10*	-2	1	1	2
O=C(Nc1cccc(S(=O)(=O)N2CCCCC2)c1)c1ccc(Cl)nc1	1	-24*	-25	-4	0
O=C(c1ccc2c(c1)OCO2)N1CC2(C1)[C@H](c1ccccc1)[C@@H](CO)N2C(=O)C1CCCC1	1	-6	-15	-3	4
Cc1ccc(S(=O)(=O)Nc2ccc3c(c2)C(=O)N([C@H](C)CO)C[C@@H](C)[C@@H](CN(C)Cc2ccc(C(F)(F)F)cc2)OCCCC[C@@H](C)O3)cc1	2	3	7	18*	-1
CC(C)CCCCCCCCc1cccc(O)c1C(=O)O	1	nt	-2	20*	1
Cc1occc1C(=O)NNC(=S)Nc1cccc([N+](=O)[O-])c1	nt	-19*	0	-3	1
C[C@H]1CCCCO[C@H](CN(C)Cc2ccccc2)[C@@H](C)CN([C@@H](C)CO)C(=O)c2cc(NC(=O)C3CCCCC3)ccc2O1	3	3	0	0	-1
C[C@H](CO)N1C[C@H](C)[C@@H](CN(C)Cc2ccccn2)Oc2cc(-c3ccccc3)ccc2S1(=O)=O	3	-35	3	7	0
COc1ccccc1CNC(=O)CSc1ccsc1[N+](=O)[O-]	nt	nt	-16	-3	-1
CC(C)NC(=O)N(C)C[C@@H]1Oc2cc(-c3ccncc3)ccc2S(=O)(=O)N([C@H](C)CO)C[C@H]1C	1	3	160*	0	-3
Cc1cccc(S(=O)(=O)N(C)C[C@H]2OCc3ccccc3-c3c(n(C)c4ccccc34)C(=O)N([C@H](C)CO)C[C@H]2C)c1	1	4	7	18*	1
COc1ccc(CN(C)C[C@@H]2Oc3c(NC(=O)Nc4c(C)noc4C)cccc3C(=O)N([C@H](C)CO)C[C@@H]2C)cc1	2	4	1	-1	1
C[C@H](NC(=O)c1nc[nH]c1C(=O)N[C@@H](CCCCNC(=O)OC(C)(C)C)C(=O)OC(C)(C)C)C(=O)OCc1ccccc1	-1	16	1	2	4
COCCN(Cc1cc2cc3c(cc2nc1Cl)OCO3)C(=O)Nc1ccc(F)cc1	1	-27*	1	-2	0
Cc1ccc(S(=O)(=O)N(C)C[C@@H]2Oc3ccc(NC(=O)C4CC4)cc3CC(=O)N([C@H](C)CO)C[C@@H]2C)cc1	2	-4	1	0	-1
Cc1noc(C)c1NC(=O)N(C)C[C@H]1OCc2cn(nn2)CCCC(=O)N([C@H](C)CO)C[C@H]1C	-3	2	nt	nt	nt
COc1ccccc1NC(=O)CN1CCC(c2nc3ccccc3[nH]2)CC1	-4	-14	2	-5	4
CN1c2ccc(C#Cc3cccnc3)cc2[C@H]2[C@H](CCN2C(=O)C2CCCC2)[C@H]1CO	1	6	-7	5	-1
CCCCN(CC)CCCNC(=O)CC1Oc2ccccc2NC1=O (stereo unspecified)	-2	3	2	17*	-1
CCCC(=O)NC(c1ccc(N(C)C)cc1)c1ccc2cccnc2c1O (stereo unspecified)	9.8*	-16	2	0	-3
CCC(=O)Nc1nc2ccccc2n1Cc1ccccc1Cl	5	-21	1	-2	3
CC(C)c1ccccc1NC(=O)c1cnccn1	nt	4	53	20*	-5
SMILES	CFTR F508del cor	rRNA inh HTS	S100A4 inh HTS	SIRT5 block	ERAP1 HTS inh
CCOC(=O)C1CCCN(C(=O)c2csc(-c3ccc4c(c3)CCO4)n2)C1 (stereo unspecified)	-2	-41*	1	-3	0
COc1cc(Br)cc(/C=N/N(CCO)C2=NS(=O)(=O)c3ccccc32)c1OC	-1	-22*	1	-2	0
COc1cc(Cl)c(CN2CCCC(CO)(Cc3ccccc3F)C2)cc1OC (stereo unspecified)	-3	nt	-8	101*	-2
CC(=O)n1c2c(c3ccccc31)OC(N)=C(C#N)C2c1ccc(C(C)C)cc1 (stereo unspecified)	0	-15*	-3	-1	-1
COc1ccc(S(=O)(=O)Nc2ccc3c(c2)C(=O)N([C@H](C)CO)C[C@@H](C)[C@@H](CN(C)C(=O)Nc2c(C)noc2C)OCCCC[C@@H](C)O3)cc1	-2	1	-3	3	2
C[C@@H]1CN([C@H](C)CO)C(=O)c2cccc(NS(=O)(=O)c3ccccc3)c2O[C@H]1CN(C)S(=O)(=O)c1cn(C)cn1	-1	0	-5	-1	-4
CCOC(=O)C1(Cc2ccccc2Cl)CCN(Cc2csc(C(C)=O)c2)CC1	2	-23*	6	-2	1
CCC(=O)NC(c1ccc(Cl)cc1Cl)c1ccc2cccnc2c1O (stereo unspecified)	1	-22	5	-4	0
C[C@@H]1CN([C@@H](C)CO)S(=O)(=O)c2ccc(Br)cc2O[C@@H]1CN(C)Cc1ccncc1	3	-3	111*	1	-4
O=C(c1ccccc1)c1coc2ccc(O)c(Cl)c12	-5	-45*	7	22*	3
COCCCn1c(SCCc2ccccc2)nc2cc(OC)c(OC)cc2c1=N	-2	-41*	1	-1	-3
Nc1[nH]nc2ncc3cc4ccccc4nc3c12	12*	-27	-4	1	1
CCC/C(=C1/c2ccccc2C(=O)N1c1ccccc1)c1cnc(OC)nc1	-2	-2	11	2	-8
C[C@@H]1CN([C@@H](C)CO)C(=O)c2cc(C#CC3CCCCC3)cnc2O[C@@H]1CN(C)S(C)(=O)=O	-3	2	6	2	-1
O=C(NN1C(=O)/C(=C/c2ccc(O)c([N+](=O)[O-])c2)SC1=S)c1ccccc1Cl	0	-22*	-9	11	10
CN(C)CCN=Cc1c(O)n(Cc2ccccc2)c(=O)c2ccccc12	-2	-24*	-6	-2	4
COc1cc(CCN(C(=O)c2cc3ccccc3[nH]2)C(C)c2nc3ccccc3[nH]2)cc(OC)c1 (stereo unspecified)	3	-16	0	1	0
C[C@@H]1CN([C@H](C)CO)C(=O)Cc2cc(NS(=O)(=O)c3ccc(F)cc3)ccc2O[C@@H]1CN(C)Cc1ccc(Cl)c(Cl)c1	3	0	nt	nt	nt
